The target of data set [1] is ATP-binding cassette sub-family C member 11 (Homo sapiens) (UniProt Q96J66). Put plainly: TP_TRANSPORTER: inhibition of Estradiol-17beta-D-glucuronide uptake by Probenecid at a concentration of 10 uM in membrane vesicle from MRP8-expressing LLC-PK1 cells. The arrangement: scale not given: the % may be the effect or the level left. It is filed as functional, cell membranes. The gist of the method:
(§1)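 Vesicles (10 µg) from LLC-PK1-MRP8-3 cells incubated 10 min at 37°C with 1 µM [3H]E217βG plus modulator, in 0.25 M sucrose, 10 mM Tris-HCl pH 7.4, 10 mM MgCl2, creatine phosphate/creatine kinase, with 4 mM ATP or 4 mM AMP. Rapid filtration, scintillation counting. ATP-dependent uptake (ATP minus AMP) expressed as % of modulator-free uptake. At least three measurements, each in duplicate.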

The test system of data set [2] is CN(Cc1cnc2nc(N)nc(N)c2n1)c1ccc(C(=O)N[C@@H](CCC(=O)O)C(=O)O)cc1. The following applies: LLC-PK1; Membrane vesicle.
The test system of data set [3] is C[C@]12CC[C@@H]3c4ccc(O)cc4CC[C@H]3[C@@H]1CC[C@@H]2O[C@@H]1O[C@H](C(=O)O)[C@@H](O)[C@H](O)[C@H]1O. Conditions: LLC-PK1; Membrane vesicle.
Data set [4] has as its system C[C@]12CC[C@H](OS(=O)(=O)O)CC1=CC[C@@H]1[C@@H]2CC[C@]2(C)C(=O)CC[C@@H]12. Conditions: LLC-PK1; Membrane vesicle.
Data set [5] has as its target ATP-binding cassette sub-family C member 11 (Homo sapiens) (UniProt Q96J66). The data set is described as follows: TP_TRANSPORTER: inhibition of Estradiol-17beta-D-glucuronide uptake by cGMP at a concentration of 10 uM in membrane vesicle from MRP8-expressing LLC-PK1 cells. It is filed as functional, cell membranes. Details: scale not given: the % may be the effect or the level left. The gist of the method:
as §1

For data set [6] the target is unchanged. The data set is described as follows: TP_TRANSPORTER: inhibition of Estradiol-17beta-D-glucuronide uptake by Glycolithocholate at a concentration of 10 uM in membrane vesicle from MRP8-expressing LLC-PK1 cells. It is filed as functional, cell membranes. Details: scale not given: the % may be the effect or the level left. The gist of the method:
as §1

For data set [7] the target is unchanged. Put plainly: TP_TRANSPORTER: inhibition of Estradiol-17beta-D-glucuronide uptake by 2,4-dinitrophenyl-S-glutathione at a concentration of 10 uM in membrane vesicle from MRP8-expressing LLC-PK1 cells. It counts as functional, cell membranes. The arrangement: scale not given: the % may be the effect or the level left. The gist of the method:
as §1

The target is the same in data set [8]. The data set is described as follows: TP_TRANSPORTER: inhibition of Estradiol-17beta-D-glucuronide uptake by Indomethacin at a concentration of 10 uM in membrane vesicle from MRP8-expressing LLC-PK1 cells. It is filed as functional, cell membranes. The arrangement: scale not given: the % may be the effect or the level left. The gist of the method: as §1
The target is the same in data set [9]. Put plainly: TP_TRANSPORTER: inhibition of Estradiol-17beta-D-glucuronide uptake by MK-571 at a concentration of 10 uM in membrane vesicle from MRP8-expressing LLC-PK1 cells. It counts as functional, cell membranes. Details: scale not given: the % may be the effect or the level left. The gist of the method:
as §1

Data set [10] shares this target. The data set is described as follows: TP_TRANSPORTER: inhibition of Estradiol-17beta-D-glucuronide uptake by Glycocholate at a concentration of 10 uM in membrane vesicle from MRP8-expressing LLC-PK1 cells. It is filed as functional, cell membranes. The arrangement: scale not given: the % may be the effect or the level left. The gist of the method: as §1
For data set [11] the target is unchanged. The data set is described as follows: TP_TRANSPORTER: inhibition of Estradiol-17beta-D-glucuronide uptake by Dehydroepiandrosterone-3-sulfate at a concentration of 10 uM in membrane vesicle from MRP8-expressing LLC-PK1 cells. It is filed as functional, cell membranes. The arrangement: scale not given: the % may be the effect or the level left. The gist of the method:
as §1

Data set [12] has the same target. The data set is described as follows: TP_TRANSPORTER: inhibition of Estradiol-17beta-D-glucuronide uptake by Leukotrien C4 at a concentration of 1 uM in membrane vesicle from MRP8-expressing LLC-PK1 cells. It is filed as functional, cell membranes. Details: scale not given: the % may be the effect or the level left. The gist of the method:
as §1

Data set [13] has the same target. The data set is described as follows: TP_TRANSPORTER: inhibition of Estradiol-17beta-D-glucuronide uptake by Sildenifil at a concentration of 10 uM in membrane vesicle from MRP8-expressing LLC-PK1 cells. It counts as functional, cell membranes. The arrangement: scale not given: the % may be the effect or the level left. The gist of the method:
as §1

Experimental findings from ChEMBL document CHEMBL2074545, “Transport of bile acids, sulfated steroids, estradiol 17-beta-D-glucuronide, and leukotriene C4 by human multidrug resistance protein 8 (ABCC11)” (Mol Pharmacol, 2004) are described below.

The Km is the concentration of substrate that gives half-maximal velocity.

Chain of ATP-binding cassette sub-family C member 11 (Homo sapiens) (Q96J66 whole entry): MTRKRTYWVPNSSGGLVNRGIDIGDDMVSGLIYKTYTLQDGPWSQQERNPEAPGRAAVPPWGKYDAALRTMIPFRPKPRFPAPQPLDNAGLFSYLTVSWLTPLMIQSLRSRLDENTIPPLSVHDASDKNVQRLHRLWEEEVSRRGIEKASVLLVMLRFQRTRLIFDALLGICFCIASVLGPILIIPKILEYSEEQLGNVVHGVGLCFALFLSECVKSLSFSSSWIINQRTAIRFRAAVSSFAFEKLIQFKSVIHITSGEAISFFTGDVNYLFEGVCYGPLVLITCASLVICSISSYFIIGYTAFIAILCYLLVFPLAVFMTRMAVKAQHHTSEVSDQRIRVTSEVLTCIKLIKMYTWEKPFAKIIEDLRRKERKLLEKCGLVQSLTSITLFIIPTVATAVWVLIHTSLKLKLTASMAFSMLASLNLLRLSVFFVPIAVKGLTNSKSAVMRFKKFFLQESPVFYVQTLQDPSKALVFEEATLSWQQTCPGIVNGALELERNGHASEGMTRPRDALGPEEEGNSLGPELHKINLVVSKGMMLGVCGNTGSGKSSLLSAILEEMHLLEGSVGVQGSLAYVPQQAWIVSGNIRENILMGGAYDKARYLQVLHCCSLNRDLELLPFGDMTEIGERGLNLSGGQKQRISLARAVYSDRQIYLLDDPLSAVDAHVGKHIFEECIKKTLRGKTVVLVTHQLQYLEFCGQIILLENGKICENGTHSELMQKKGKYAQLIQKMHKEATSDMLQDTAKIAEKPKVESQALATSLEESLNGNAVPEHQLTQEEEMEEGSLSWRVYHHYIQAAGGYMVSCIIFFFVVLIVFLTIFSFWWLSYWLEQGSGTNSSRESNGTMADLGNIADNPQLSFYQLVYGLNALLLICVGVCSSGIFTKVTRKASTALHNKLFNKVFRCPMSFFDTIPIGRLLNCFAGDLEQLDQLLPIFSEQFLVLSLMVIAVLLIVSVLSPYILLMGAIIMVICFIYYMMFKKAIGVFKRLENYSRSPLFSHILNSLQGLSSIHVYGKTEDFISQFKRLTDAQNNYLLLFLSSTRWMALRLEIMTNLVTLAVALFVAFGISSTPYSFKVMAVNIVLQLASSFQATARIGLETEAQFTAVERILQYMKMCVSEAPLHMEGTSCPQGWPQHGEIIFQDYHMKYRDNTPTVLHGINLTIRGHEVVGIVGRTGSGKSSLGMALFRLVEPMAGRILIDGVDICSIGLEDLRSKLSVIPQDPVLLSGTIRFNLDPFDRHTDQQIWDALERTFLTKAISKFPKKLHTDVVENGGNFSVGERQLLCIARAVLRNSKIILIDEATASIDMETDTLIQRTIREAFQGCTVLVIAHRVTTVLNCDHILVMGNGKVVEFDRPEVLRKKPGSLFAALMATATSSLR
Chain of ATP-binding cassette sub-family C member 11 (Homo sapiens), Q96J66 (Q96J66 whole entry): as above

With `CCCN(CCC)S(=O)(=O)c1ccc(C(=O)O)cc1`, the Activity in data set [1] was 76%.
“ATP-binding cassette sub-family C member 11 (Homo sapiens), Q96J66”: the Km amounted to 957 µM in [2], 62.9 µM in data set [3] and 13 µM in data set [4].
Turning to `Nc1nc2c(ncn2[C@@H]2O[C@@H]3COP(=O)(O)O[C@H]3[C@H]2O)c(=O)[nH]1`, the Activity in data set [5] is 73%.
Regarding `C[C@H](CCC(=O)NCC(=O)O)[C@H]1CC[C@H]2[C@@H]3CC[C@@H]4C[C@H](O)CC[C@]4(C)[C@H]3CC[C@]12C`, the Activity in data set [6] is 16%.
Regarding `N[C@@H](CCC(=O)N[C@H](CSc1ccc([N+](=O)[O-])cc1[N+](=O)[O-])C(=O)NCC(=O)O)C(=O)O`, the Activity in data set [7] is 17%.
Consider `COc1ccc2c(c1)c(CC(=O)O)c(C)n2C(=O)c1ccc(Cl)cc1`, for which the Activity in data set [8] was 64%.
In the case of `CN(C)C(=O)CCSC(SCCC(=O)O)c1cccc(/C=C/c2ccc3ccc(Cl)cc3n2)c1` (stereo not drawn), the Activity in data set [9] is 25%.
As to `C[C@H](CCC(=O)NCC(=O)O)[C@H]1CC[C@H]2[C@@H]3[C@H](O)C[C@@H]4C[C@H](O)CC[C@]4(C)[C@H]3C[C@H](O)[C@]12C`, the Activity in [10] is 62%.
`C[C@]12CC[C@H](OS(=O)(=O)O)CC1=CC[C@@H]1[C@@H]2CC[C@]2(C)C(=O)CC[C@@H]12`: the Activity in data set [11] is 196%.
Regarding `CCCCC/C=C\C\C=C/C=C/C=C/[C@@H](SC[C@@H](NC(=O)CC[C@H](N)C(=O)O)C(=O)NCC(=O)O)[C@@H](O)CCCC(=O)O`, in [12], the Activity is 72%.
As to `CCCc1nn(C)c2c(=O)[nH]c(-c3cc(S(=O)(=O)N4CCN(C)CC4)ccc3OCC)nc12`, the Activity in data set [13] was 79%.
